Laboratory results as given in ChEMBL document CHEMBL3808357, “Discovery of N-(3-((1-Isonicotinoylpiperidin-4-yl)oxy)-4-methylphenyl)-3-(trifluoromethyl)benzamide (CHMFL-KIT-110) as a Selective, Potent, and Orally Available Type II c-KIT Kinase Inhibitor for Gastrointestinal Stromal Tumors (GISTs)” (J Med Chem, 2016).
The source made the active and inactive calls. No cut-off for these calls is given here.

What was measured:
[1] = biological target: Mast/stem cell growth factor receptor Kit (Homo sapiens) (UniProt P10721); assay: Inhibition of cKIT autophosphorylation at Y823 in human GIST882 cells up to 10 uM after 2 hrs by Western blot analysis; assay type: cell-based
Chain of Mast/stem cell growth factor receptor Kit (Homo sapiens) (P10721 whole entry, the tested form may be a part): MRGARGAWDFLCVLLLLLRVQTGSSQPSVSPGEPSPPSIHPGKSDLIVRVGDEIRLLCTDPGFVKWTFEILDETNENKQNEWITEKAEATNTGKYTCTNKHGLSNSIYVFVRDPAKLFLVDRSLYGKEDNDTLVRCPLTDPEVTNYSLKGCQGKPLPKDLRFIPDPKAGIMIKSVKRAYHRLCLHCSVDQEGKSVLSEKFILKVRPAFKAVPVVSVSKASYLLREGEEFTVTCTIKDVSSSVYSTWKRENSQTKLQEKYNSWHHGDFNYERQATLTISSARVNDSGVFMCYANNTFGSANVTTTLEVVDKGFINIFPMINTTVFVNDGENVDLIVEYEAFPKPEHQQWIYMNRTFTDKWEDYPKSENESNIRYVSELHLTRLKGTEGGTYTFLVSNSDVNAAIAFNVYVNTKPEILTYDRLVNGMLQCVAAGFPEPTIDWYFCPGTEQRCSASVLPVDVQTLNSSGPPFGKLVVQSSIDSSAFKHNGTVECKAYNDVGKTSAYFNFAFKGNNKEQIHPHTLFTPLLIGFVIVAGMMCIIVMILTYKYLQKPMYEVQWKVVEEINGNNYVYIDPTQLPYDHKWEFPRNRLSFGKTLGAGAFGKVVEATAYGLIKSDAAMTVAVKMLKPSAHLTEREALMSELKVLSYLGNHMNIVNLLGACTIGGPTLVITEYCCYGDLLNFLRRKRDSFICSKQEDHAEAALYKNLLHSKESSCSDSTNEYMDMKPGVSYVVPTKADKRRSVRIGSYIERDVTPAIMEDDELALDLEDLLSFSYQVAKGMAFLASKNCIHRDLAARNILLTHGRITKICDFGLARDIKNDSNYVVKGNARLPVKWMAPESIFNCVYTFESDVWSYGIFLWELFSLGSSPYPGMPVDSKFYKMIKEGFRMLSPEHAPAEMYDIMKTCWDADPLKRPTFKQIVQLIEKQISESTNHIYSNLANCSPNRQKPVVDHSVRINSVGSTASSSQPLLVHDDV

[2] = biological target: Mast/stem cell growth factor receptor Kit (Homo sapiens) (UniProt P10721); assay: Inhibition of cKIT in human GISTT1 cells assessed as suppression of ERK phosphorylation at T202/Y204 up to 10 uM after 2 hrs by Western blot analysis; assay type: cell-based
[3] = biological target: Mast/stem cell growth factor receptor Kit (Homo sapiens) (UniProt P10721); assay: Inhibition of cKIT in human GISTT1 cells assessed as suppression of S6K phosphorylation at T389 up to 10 uM after 2 hrs by Western blot analysis; assay type: cell-based
[4] = biological target: Mast/stem cell growth factor receptor Kit (Homo sapiens) (UniProt P10721); assay: Inhibition of cKIT in human GISTT1 cells assessed as suppression of STAT5 phosphorylation at Y694 up to 10 uM after 2 hrs by Western blot analysis; assay type: cell-based
[5] = biological target: Mast/stem cell growth factor receptor Kit (Homo sapiens) (UniProt P10721); assay: Inhibition of cKIT in human GIST882 cells assessed as suppression of ERK phosphorylation at T202/Y204 up to 10 uM after 2 hrs by Western blot analysis; assay type: cell-based
[6] = biological target: Mast/stem cell growth factor receptor Kit (Homo sapiens) (UniProt P10721); assay: Inhibition of cKIT in human GIST882 cells assessed as suppression of S6K phosphorylation at T389 up to 10 uM after 2 hrs by Western blot analysis; assay type: cell-based
[7] = biological target: Mast/stem cell growth factor receptor Kit (Homo sapiens) (UniProt P10721); assay: Inhibition of cKIT autophosphorylation at Y823 in human GIST48B cells up to 10 uM after 2 hrs by Western blot analysis; assay type: cell-based
[8] = biological target: Platelet-derived growth factor receptor alpha (Homo sapiens) (UniProt P16234); assay: Inhibition of PDGFRalpha phosphorylation at Y849 in human GIST48B cells up to 10 uM after 2 hrs by Western blot analysis; assay type: cell-based
Chain of Platelet-derived growth factor receptor alpha (Homo sapiens) (P16234 whole entry): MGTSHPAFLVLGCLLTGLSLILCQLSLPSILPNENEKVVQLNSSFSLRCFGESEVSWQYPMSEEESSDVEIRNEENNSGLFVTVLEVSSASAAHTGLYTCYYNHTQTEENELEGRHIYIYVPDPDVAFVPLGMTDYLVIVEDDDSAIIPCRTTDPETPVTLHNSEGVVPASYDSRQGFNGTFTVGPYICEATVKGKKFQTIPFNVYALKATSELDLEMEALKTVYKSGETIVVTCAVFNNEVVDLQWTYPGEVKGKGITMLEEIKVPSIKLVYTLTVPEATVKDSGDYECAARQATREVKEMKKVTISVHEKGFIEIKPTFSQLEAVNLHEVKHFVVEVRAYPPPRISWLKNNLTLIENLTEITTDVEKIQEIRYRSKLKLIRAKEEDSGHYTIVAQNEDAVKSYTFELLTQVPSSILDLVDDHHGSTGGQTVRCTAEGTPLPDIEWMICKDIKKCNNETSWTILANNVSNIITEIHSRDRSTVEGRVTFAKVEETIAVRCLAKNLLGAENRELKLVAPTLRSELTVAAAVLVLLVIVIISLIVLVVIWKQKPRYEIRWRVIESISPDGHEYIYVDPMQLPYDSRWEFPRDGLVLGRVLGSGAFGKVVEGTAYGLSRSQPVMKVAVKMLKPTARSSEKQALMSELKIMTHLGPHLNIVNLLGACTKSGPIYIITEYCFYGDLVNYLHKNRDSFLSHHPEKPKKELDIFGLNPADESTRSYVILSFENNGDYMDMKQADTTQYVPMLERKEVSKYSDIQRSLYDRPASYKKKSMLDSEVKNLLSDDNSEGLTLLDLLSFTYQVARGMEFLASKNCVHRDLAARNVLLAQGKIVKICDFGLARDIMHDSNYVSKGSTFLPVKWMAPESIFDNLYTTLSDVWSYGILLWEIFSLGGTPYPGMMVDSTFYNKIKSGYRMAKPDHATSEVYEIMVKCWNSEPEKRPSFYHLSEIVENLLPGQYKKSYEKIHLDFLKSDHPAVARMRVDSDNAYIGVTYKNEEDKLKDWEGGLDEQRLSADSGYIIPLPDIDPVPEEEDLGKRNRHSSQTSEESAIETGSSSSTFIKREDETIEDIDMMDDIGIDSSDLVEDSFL
Method in brief: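 Cells were washed in cold PBS, lysed in RIPA and immunoblotted for phospho and total proteins, including pPDGFRα Y849/PDGFRβ Y857 and β-actin.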

GISTT1 = assay: Induction of apoptosis in human GISTT1 cells assessed as PARP cleavage up to 3 uM after 48 hrs by Western blot analysis; assay type: functional, cell-based
GIST48B [9] = assay: Induction of apoptosis in human GIST48B cells assessed as caspase 3 cleavage up to 3 uM after 72 hrs by Western blot analysis; assay type: functional, cell-based
GIST48B [10] = assay: Induction of apoptosis in human GIST48B cells assessed as PARP cleavage up to 3 uM after 72 hrs by Western blot analysis; assay type: functional, cell-based
[11] = MRT(0 to t) in Sprague-Dawley rat plasma at 1 mg/kg, iv; assay type: ADME, organism-based
Method in brief: (§1)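 Male Sprague–Dawley rats, 8 weeks old, six in total, fasted overnight; compound dissolved in 5% DMSO/40% PEG400/55% saline (1 mg/mL dosing solution), given iv or orally. About 0.2 mL jugular blood taken with heparin at 1 min–8 h (iv) or 5 min–24 h (oral); plasma separated at 2–8 °C and stored at −80 °C before analysis.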

[12] = Cmax in Sprague-Dawley rat plasma at 10 mg/kg, po; assay type: ADME, organism-based; parameters: dose 10 mg/kg, route oral
Method in brief: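 Male Sprague-Dawley rats, 8 weeks old, fasted overnight, dosed iv or orally. Formulation was 5% DMSO/40% PEG400/55% saline at 1 mg/mL. Blood (~0.2 mL) was drawn from the jugular vein into heparin. Sampling: iv at 1 min to 8 h; oral at 5 min to 24 h. Plasma was separated by centrifugation at 2−8 °C and stored at −80 °C.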

[13] = Oral bioavailability in Sprague-Dawley rat plasma at 10 mg/kg; assay type: ADME, organism-based; method in brief: as §1
[14] = Antitumor activity against human GISTT1 cells xenografted in nu/nu mouse assessed as tumor growth inhibition at 100 mg/kg/day administered through oral gavage after 21 days; assay type: functional; settings: 504 h, read-out: TGI
Method in brief: (§2)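 Female nu/nu mice, 6 weeks old, received 5 × 10⁶ GIST-T1 cells in PBS/Matrigel (1:1) subcutaneously in the right flank. At 100−200 mm³, six mice per group were dosed daily by oral gavage at 25, 50 or 100 mg/kg/d in 0.5% methylcellulose/0.4% Tween80, or vehicle. Tumor volume was taken as (W²×L)/2, with body weight and tumor measured daily. Tumors were stained for Ki67 (IHC, 1:50 antibody) and by TUNEL.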

[15] = Antitumor activity against human GISTT1 cells xenografted in nu/nu mouse assessed as tumor growth inhibition at 50 mg/kg/day administered through oral gavage after 21 days; assay type: functional; settings: 504 h, read-out: TGI; method in brief: as §2
[16] = biological target: T1, Epithelial discoidin domain-containing receptor 1 (Homo sapiens, UniProt Q08345); assay: Inhibition of human wild type partial length DDR1 expressed in bacterial expression system assessed as residual activity at 1 uM by KinomeScan method
T1 sequence (Q08345 whole entry, the tested form may be a part): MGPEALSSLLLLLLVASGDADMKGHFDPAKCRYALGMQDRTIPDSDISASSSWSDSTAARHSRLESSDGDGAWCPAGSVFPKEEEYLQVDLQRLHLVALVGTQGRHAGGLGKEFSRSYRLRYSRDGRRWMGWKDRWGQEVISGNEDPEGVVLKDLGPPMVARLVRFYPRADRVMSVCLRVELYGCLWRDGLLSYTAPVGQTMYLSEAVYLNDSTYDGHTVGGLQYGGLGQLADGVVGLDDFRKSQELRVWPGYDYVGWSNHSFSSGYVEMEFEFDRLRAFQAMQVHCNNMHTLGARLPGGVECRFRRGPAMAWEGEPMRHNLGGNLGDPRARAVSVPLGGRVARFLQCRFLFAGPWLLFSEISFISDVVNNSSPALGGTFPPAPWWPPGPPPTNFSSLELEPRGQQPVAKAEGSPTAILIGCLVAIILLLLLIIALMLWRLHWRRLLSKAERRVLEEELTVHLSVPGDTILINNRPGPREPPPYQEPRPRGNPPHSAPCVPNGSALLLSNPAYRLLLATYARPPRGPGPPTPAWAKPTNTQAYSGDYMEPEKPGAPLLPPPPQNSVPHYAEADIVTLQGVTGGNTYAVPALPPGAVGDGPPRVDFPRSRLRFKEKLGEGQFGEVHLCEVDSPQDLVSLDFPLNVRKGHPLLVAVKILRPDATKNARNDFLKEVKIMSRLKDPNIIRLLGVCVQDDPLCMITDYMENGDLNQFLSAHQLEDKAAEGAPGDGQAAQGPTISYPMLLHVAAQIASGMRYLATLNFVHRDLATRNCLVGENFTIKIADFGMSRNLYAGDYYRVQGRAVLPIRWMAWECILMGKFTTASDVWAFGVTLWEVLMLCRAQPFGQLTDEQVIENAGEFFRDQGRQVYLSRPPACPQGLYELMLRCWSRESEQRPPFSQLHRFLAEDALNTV
Method in brief: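 KinomeScan competitive binding panel of 468 kinases and mutants, compound tested at 1 μM; read-out is percent activity remaining (binding relative to control).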

[17] = biological target: T1, Epithelial discoidin domain-containing receptor 1; assay: Inhibition of GST-tagged human DDR1 expressed in baculovirus after 1 hr by Z-lyte assay
[18] = test system: Mast/stem cell growth factor receptor Kit (Homo sapiens), P10721 [V559D,V654A]; assay: Inhibition of Tel-fused cKIT V559D/V654A double mutant (unknown origin) transfected in mouse BAF3 cells assessed as decrease in cell proliferation after 72 hrs by celltiter-glo/CCK8 assay; assay type: cell-based
Chain of Mast/stem cell growth factor receptor Kit (Homo sapiens), P10721 [V559D,V654A] (P10721 whole entry V559D/V654A, the tested form may be a part): as the sequence (P10721 whole entry, the tested form may be a part) above, with V559D, V654A counted along it
Method in brief: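 Stable BaF3 lines made by retroviral transduction with mutagenized TEL-KIT MSCV vectors, puromycin selection 48 h, then gradual IL-3 withdrawal until IL-3-independent; grown in RPMI 1640 with 10% FBS. Cells at 1 to 3 × 10⁴ cells/mL exposed to a concentration series for 72 h; viability read by CellTiter-Glo luminescence or CCK-8 absorbance (450/655 nm); GI50 from triplicate testing.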

[19] = biological target: Mast/stem cell growth factor receptor Kit (Homo sapiens) (UniProt P10721); assay: Inhibition of Tel-fused cKIT L567P mutant (unknown origin) transfected in mouse BAF3 cells assessed as decrease in cell proliferation after 72 hrs by celltiter-glo/CCK8 assay; assay type: cell-based
MV4-11 = assay: Antiproliferative activity against FLT3-ITD dependent human MV4-11 cells assessed as reduction in cell viability after 72 hrs by celltiter-glo/CCK8 assay; assay type: functional; settings: MV4-11, 72 h
Method in brief: (§3)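 Cells were seeded at 1 to 3 × 10⁴ cells/mL with serial compound concentrations and incubated 72 h at 37 °C, 5% CO₂. Viability was read by CellTiter-Glo luminescence or CCK-8 absorbance (450/655 nm). GI50 values are from triplicate testing. GIST-T1 and CHO were grown in DMEM/10% FBS; GIST-882, GIST-48B and MV4-11 in IMDM/10% FBS; other lines in RPMI 1640/10% FBS.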

[20] = Antiproliferative activity against human GIST48B cells assessed as reduction in cell viability after 72 hrs by celltiter-glo/CCK8 assay; assay type: functional; method in brief: as §3
[21] = Antiproliferative activity against BCR-ABL dependent human KU812 cells assessed as reduction in cell viability after 72 hrs by celltiter-glo/CCK8 assay; assay type: functional; settings: KU812, 72 h; method in brief: as §3
[22] = Antiproliferative activity against human Rec1 cells assessed as reduction in cell viability after 72 hrs by celltiter-glo/CCK8 assay; assay type: functional; settings: Rec1, 72 h; method in brief: as §3
[23] = biological target: Mast/stem cell growth factor receptor Kit (Homo sapiens) (UniProt P10721); assay: Inhibition of cKIT autophosphorylation at Y719 in human GISTT1 cells up to 10 uM after 2 hrs by Western blot analysis; assay type: cell-based
[24] = biological target: Mast/stem cell growth factor receptor Kit (Homo sapiens) (UniProt P10721); assay: Inhibition of cKIT autophosphorylation at Y823 in human GISTT1 cells up to 10 uM after 2 hrs by Western blot analysis; assay type: cell-based

inhibition [1]: Active | inhibition [2]: Active | inhibition [3]: Active | inhibition [4]: Active | inhibition [5]: Active | inhibition [6]: Active | inhibition [7]: inactive | inhibition [8]: Active | MRT last [11]: 29 min | Cmax [12]: 125 ng/mL | bioavailability [13]: 36.1% | Activity [16]: 0.15% | IC50 [17]: 126 nM | GI50 [18]: 1050 nM | GI50 [19]: 150 nM | GI50 (MV4-11): > 10000 nM | inhibition [23]: Active | inhibition [24]: Active
SMILES: Cc1ccc(NC(=O)c2cccc(C(F)(F)F)c2)cc1OC1CCN(C(=O)c2ccncc2)CC1
Activity (GISTT1): Active | Activity (GIST48B [9]): inactive | Activity (GIST48B [10]): inactive | inhibition in vivo at 100 mg/kg/day [14]: 49% | inhibition in vivo at 50 mg/kg/day [15]: 35% | GI50 [20]: > 10000 nM | GI50 [21]: 6710 nM | GI50 [22]: > 10000 nM
